Source: BindingDB's records for doi:10.1021/jm0101702 (Abbott Laboratories, 2001)

Columns and labels:
[1] = biological target: T1, Vascular cell adhesion protein 1 (Homo sapiens, UniProt P19320); assay: In vitro inhibitory potency compared to TNF-alpha induced VCAM-1 in human endothelial cells (ELISA assay)
T1 sequence (P19320 whole entry): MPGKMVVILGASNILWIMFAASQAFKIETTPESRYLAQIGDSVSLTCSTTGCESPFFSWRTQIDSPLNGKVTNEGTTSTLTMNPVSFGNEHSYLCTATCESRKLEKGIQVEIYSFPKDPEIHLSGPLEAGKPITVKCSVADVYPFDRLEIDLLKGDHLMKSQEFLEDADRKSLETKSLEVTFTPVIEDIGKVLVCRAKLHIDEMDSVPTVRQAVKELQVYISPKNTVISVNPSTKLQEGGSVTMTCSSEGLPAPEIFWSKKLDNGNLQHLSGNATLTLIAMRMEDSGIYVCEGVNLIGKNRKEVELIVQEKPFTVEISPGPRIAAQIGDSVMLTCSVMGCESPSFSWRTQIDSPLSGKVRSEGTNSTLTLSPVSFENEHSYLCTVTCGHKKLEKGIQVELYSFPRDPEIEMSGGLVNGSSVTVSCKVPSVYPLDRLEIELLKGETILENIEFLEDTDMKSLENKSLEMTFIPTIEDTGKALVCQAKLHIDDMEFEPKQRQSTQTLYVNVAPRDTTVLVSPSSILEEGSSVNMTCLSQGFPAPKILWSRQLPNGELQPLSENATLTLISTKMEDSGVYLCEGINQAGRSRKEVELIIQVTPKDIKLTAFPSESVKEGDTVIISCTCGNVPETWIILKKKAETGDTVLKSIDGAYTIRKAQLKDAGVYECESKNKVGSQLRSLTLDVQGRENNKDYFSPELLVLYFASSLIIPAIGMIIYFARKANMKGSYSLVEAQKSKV
Outline: (§1)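 Whole-cell ELISA on primary HUVECs plated at 5 × 10^4 cells/mL in EBM/2% FBS with growth supplements. Compound preincubated 24 h at 37 °C, then inducer added (TNFα at 5 ng/mL final, or IL-1β or PMA in its place) for 6 h at 37 °C. Mouse monoclonal anti-E-selectin, anti-ICAM-1 or anti-VCAM-1 was applied overnight at 4 °C, then HRP anti-mouse IgG. Detection with OPD, A490. Triplicate assays.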

[2] = biological target: T1, Vascular cell adhesion protein 1; assay: In vitro inhibitory potency compared to IL1-beta induced VCAM-1 in human endothelial cells (ELISA assay); outline: as §1
[3] = biological target: T1, Vascular cell adhesion protein 1; assay: In vitro inhibitory potency compared to PMA induced VCAM-1 in human endothelial cells (ELISA assay); outline: as §1
[4] = Inhibition of VCAM-1 in human endothelial cells
[5] = biological target: T1, Vascular cell adhesion protein 1; assay: In vitro inhibitory potency compared to IL1-beta induced VCAM-1 expression in human endothelial cells (ELISA assay)
Outline: (§2)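 Primary HUVECs seeded at 5 × 10^4 cells/mL in EBM/2% FBS with EGF, bovine brain extract and gentamicin. Compound added next day for 24 h at 37 °C, then inducer (IL-1β or PMA, level not stated) for 6 h at 37 °C. Whole-cell ELISA used mouse monoclonal anti-ICAM-1 or anti-VCAM-1, HRP donkey anti-mouse IgG and OPD, read at 490 nm. Run in triplicate.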

[6] = biological target: T1, Vascular cell adhesion protein 1; assay: In vitro inhibitory potency compared to PMA induced VCAM-1 expression in human endothelial cells (ELISA assay); outline: as §2
[7] = biological target: T1, Vascular cell adhesion protein 1; assay: Inhibition of VCAM-1 in human endothelial cells; outline: as §1

Row | Compound | IC50 [4] [nM] | further results
1 | NC(=O)c1cc2c(Oc3ccc(Br)cc3)cncc2s1 [4-(4-Bromo-phenoxy)-thieno[2,3-c]pyridine-2-carboxylic acid amide] | 48 | IC50 [1]: 8 nM; IC50 [2]: 7 nM; IC50 [3]: 20 nM
2 | CNC(=O)c1cc2c(Oc3ccc(Cl)cc3)cncc2s1 [4-(4-Chloro-phenoxy)-thieno[2,3-c]pyridine-2-carboxylic acid methylamide] | > 1000 | IC50 [5]: 70 nM; IC50 [6]: 200 nM
3 | CNC(=O)c1cc2c(Oc3ccc(-c4nnn[nH]4)cc3)cncc2s1 [4-[4-(1H-Tetrazol-5-yl)-phenoxy]-thieno[2,3-c]pyridine-2-carboxylic acid methylamide] | > 1000 | –
4 | NC(=O)c1cc2c(Oc3ccc(/C=C/C(=O)NCCN(CCO)CCO)cc3)cncc2s1 [4-[4-(2-{2-[Bis-(2-hydroxy-ethyl)-amino]-ethylcarbamoyl}-vinyl)-phenoxy]-thieno[2,3-c]pyridine-2-carboxylic acid amide] | > 1000 | –
5 | CNC(=O)c1cc2c(Oc3ccc(-c4cncn4C)cc3)cncc2s1 [4-[4-(3-Methyl-3H-imidazol-4-yl)-phenoxy]-thieno[2,3-c]pyridine-2-carboxylic acid methylamide] | > 180 | –
6 | NC(=O)c1cc2c(Oc3ccc(C(=O)N4CCOCC4)cc3)cncc2s1 [4-[4-(Morpholine-4-carbonyl)-phenoxy]-thieno[2,3-c]pyridine-2-carboxylic acid amide] | > 1000 | –
7 | Cc1ccc(Sc2cncc3sc(C(N)=O)cc23)cc1 [4-p-Tolylsulfanyl-thieno[2,3-c]pyridine-2-carboxylic acid amide] | – | IC50 [7]: > 1000 nM
8 | NC(=O)c1cc2c(Oc3ccc(/C=C/C(=O)NCC(O)CO)cc3)cncc2s1 (stereo not given) [4-{4-[2-(2,3-Dihydroxy-propylcarbamoyl)-vinyl]-phenoxy}-thieno[2,3-c]pyridine-2-carboxylic acid amide] | > 1000 | –
9 | CNC(=O)c1cc2c(Oc3ccc(/C=C/C(=O)NCC(O)CO)cc3)cncc2s1 (stereo not given) [4-{4-[2-(2,3-Dihydroxy-propylcarbamoyl)-vinyl]-phenoxy}-thieno[2,3-c]pyridine-2-carboxylic acid methylamide] | > 1000 | –
10 | CNC(=O)c1cc2c(Oc3ccc(/C=C/C(=O)NCCN4CCOCC4)cc3)cncc2s1 [4-{4-[2-(2-Morpholin-4-yl-ethylcarbamoyl)-vinyl]-phenoxy}-thieno[2,3-c]pyridine-2-carboxylic acid methylamide] | > 1000 | –

Now from value to compound, other results behind:

Row | IC50 [4] [nM] | Compound | further results
11 | > 1000 | NC(=O)c1cc2c(Oc3ccc(C(=O)N(C(=O)NC4CCCCC4)C4CCCCC4)cc3)cncc2s1 [4-[4-(1,3-Dicyclohexyl-ureidocarbonyl)-phenoxy]-thieno[2,3-c]pyridine-2-carboxylic acid amide] | –
12 | > 1000 | COCCOCc1ccc(Oc2cncc3sc(C(N)=O)cc23)cc1 [4-[4-(2-Methoxy-ethoxymethyl)-phenoxy]-thieno[2,3-c]pyridine-2-carboxylic acid amide] | –
13 | > 1000 | CNC(=O)c1cc2c(Oc3ccc(COCCOC)cc3)cncc2s1 [4-[4-(2-Methoxy-ethoxymethyl)-phenoxy]-thieno[2,3-c]pyridine-2-carboxylic acid methylamide] | –
14 | > 1000 | NC(=O)c1cc2c(Oc3ccc(C(=O)NCCN4CCOCC4)cc3)cncc2s1 [4-[4-(2-Morpholin-4-yl-ethylcarbamoyl)-phenoxy]-thieno[2,3-c]pyridine-2-carboxylic acid amide] | –
15 | > 1000 | CNC(=O)c1cc2c(Oc3ccc(C(=O)NCCN4CCOCC4)cc3)cncc2s1 [4-[4-(2-Morpholin-4-yl-ethylcarbamoyl)-phenoxy]-thieno[2,3-c]pyridine-2-carboxylic acid methylamide] | –
16 | > 1000 | CNC(=O)c1cc2c(Oc3ccc(/C=C/C(=O)NCCN(CCO)CCO)cc3)cncc2s1 [4-[4-(2-{2-[Bis-(2-hydroxy-ethyl)-amino]-ethylcarbamoyl}-vinyl)-phenoxy]-thieno[2,3-c]pyridine-2-carboxylic acid methylamide] | –
17 | > 1000 | CNC(=O)c1cc2c(Oc3ccc(-c4noc(C(F)(F)F)n4)cc3)cncc2s1 [4-[4-(5-Trifluoromethyl-[1,2,4]oxadiazol-3-yl)-phenoxy]-thieno[2,3-c]pyridine-2-carboxylic acid methylamide] | –
18 | > 1000 | CNC(=O)c1cc2c(Oc3ccc(C(=N)NO)cc3)cncc2s1 [4-[4-(N-Hydroxycarbamimidoyl)-phenoxy]-thieno[2,3-c]pyridine-2-carboxylic acid methylamide] | –
19 | > 1000 | NC(=O)c1cc2c(Oc3ccc(COC4CCCCO4)cc3)cncc2s1 (stereo not given) [4-[4-(Tetrahydro-pyran-2-yloxymethyl)-phenoxy]-thieno[2,3-c]pyridine-2-carboxylic acid amide] | –
20 | 11000 | Cc1ccc(Oc2cncc3sc(C(N)=O)cc23)cc1 [4-p-Tolyloxy-thieno[2,3-c]pyridine-2-carboxylic acid amide] | –
21 | 120 | CNC(=O)c1cc2c(Oc3ccc(COCCOCCOC)cc3)cncc2s1 [4-{4-[2-(2-Methoxy-ethoxy)-ethoxymethyl]-phenoxy}-thieno[2,3-c]pyridine-2-carboxylic acid methylamide] | IC50 [1]: 30 nM; IC50 [2]: 20 nM; IC50 [3]: 20 nM
22 | > 1000 | NC(=O)c1cc2c(Oc3ccc(/C=C/C(=O)NCCN4CCOCC4)cc3)cncc2s1 [4-{4-[2-(2-Morpholin-4-yl-ethylcarbamoyl)-vinyl]-phenoxy}-thieno[2,3-c]pyridine-2-carboxylic acid amide] | –
